In ChEMBL document CHEMBL1157590, “Design, synthesis, and preliminary pharmacological evaluation of new imidazolinones as L-DOPA prodrugs” (Bioorg Med Chem, 2010):
Values after ≈ are worked out from the molar mass of the structure shown. Active and inactive are the calls of the source. No cut-off for these calls is given here.

Columns and labels:
[1] = test system: Radical scavenging activity; assay: Antioxidant activity assessed as DPPH radical scavenging activity; format: functional
How it was run: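 DPPH-HPLC method. Fresh 500 μM DPPH in methanol was mixed 1:1 by volume with antioxidant solutions made at 600, 300, 100 and 50 μM in methanol (DPPH final 250 μM). Residual DPPH was separated by reversed-phase C18 HPLC using a pH 3.0 phosphate/octanesulfonate/EDTA mobile phase with 6% acetonitrile. Vitamin E, caffeic acid and L-DOPA were run as references.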

[2] = Chemical stability assessed as half life in phosphate buffer at pH 7.4; format: physicochemical
How it was run: (§1)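 Prodrug hydrolysis was followed at 37 ± 0.5 °C. Line 3 used 0.02 M HCl buffer pH 1.3 (nonenzymatic simulated gastric fluid); line 4 used 0.02 M phosphate buffer pH 7.4. Each buffer contained 20% acetonitrile, and the reaction was started with 10^-4 M acetonitrile stock. Aliquots were analysed by HPLC. Kobs came from the slope of log(% residual prodrug) versus time; triplicate runs, mean ± SEM.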

[3] = Aqueous solubility after 15 mins by shake flask method; format: physicochemical; conditions: water
[4] = organism: Homo sapiens; assay: Metabolic stability in 80% human plasma assessed as half life at pH 7.4
[5] = Chemical stability assessed as half life in hydrochloric acid buffer at pH 1.3; format: physicochemical; how it was run: as §1
[6] = Metabolic stability in 80% rat plasma assessed as half life at pH 7.4; format: ADME, cell-free
How it was run: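 Plasma was prepared from citrated blood (0.3% citric acid) of rats or humans by centrifugation at 3000 g and diluted to 80% with 0.02 M phosphate buffer pH 7.4. Drug from a 1 mg/mL acetonitrile stock was incubated at 37 °C with shaking. Timed aliquots were deproteinized with 0.01 M HCl in methanol, centrifuged and analysed by HPLC. First-order plots gave t1/2; triplicate, mean ± SEM.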

[7] = Octanol-water partition coefficient, log P at pH 7.4 by HPLC; format: physicochemical
How it was run: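 Shake-flask method. About 5 mg of compound was shaken in 1 mL n-octanol and filtered, then an equal volume of phosphate buffer pH 7.4 was added. The mixture was inverted up to 200 times over 5 min and left 30 min for the phases to separate. Both phases were analysed by HPLC. Mean of three experiments, SEM reported.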

Row | Compound | Activity [1] | half-life [2] [h] | solubility thermodynamic at 0.25 h [3] [µg/mL] | half-life [4] [h] | half-life [5] [h] | half-life [6] [h] | logD [7] | logP [7]
1 | COC(=O)CN1C(=O)[C@H](Cc2ccc(O)c(O)c2)NC1(C)C | Active | 4.2 | 3990 (≈ 12.9 mM) | 0.714 | 189 | 1.17 | 0.101 | 
2 | COC(=O)CN1C(=O)[C@H](Cc2ccc(OC(C)=O)c(OC(C)=O)c2)NC1(C)C | inactive | 11.6 | 26000 (≈ 66.4 mM) | 0.392 | 71.2 | 0.065 | 0.042 | 
3 | CCC1(CC)N[C@@H](Cc2ccc(O)c(O)c2)C(=O)N1CC(=O)OC | Active | 4.75 | 260 (≈ 0.773 mM) | 0.793 | 64.3 | 1.89 | 0.94 | 
4 | N[C@@H](Cc1ccc(O)c(O)c1)C(=O)O [LEVODOPA] |  |  | 3600 (≈ 18.3 mM) |  |  |  |  | -2.38
